How the values were obtained:
class-IIa HDAC = format: cell-based; details: HT-29 cells
Summary of the method: (§1)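 HT-29 cells were grown in DMEM with 10% FBS at 37 °C and 5% CO2, then trypsinised and washed into RPMI without phenol red containing 0.1% FBS. They were seeded at 200 000 cells/well overnight. Substrate was 100 μM Boc-Lys-TFA for class-IIa or 200 μM Boc-Lys-Ac for class-I/IIb, incubated 3 h at 37 °C. Trypsin developer with tween 80 then lysed the cells over 1 h; fluorescence read at ex 360/em 460 nm.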

class-I/IIb HDAC = format: cell-based; details: HT-29 cells
Summary of the method: as §1

[1] = screened at 1.0 and 10.0 µM side-by-side with SAHA and NT160

IC50 (class-IIa HDAC; read-out: IC50, class-IIa HDAC): > 10 µM
IC50 (class-I/IIb HDAC; read-out: IC50, class-I/IIb HDAC): > 10 µM
SMILES: O=C(O)c1ccc(-c2noc(C(F)(F)F)n2)cc1 [compound 1, 4-(5-(trifluoromethyl)-1,2,4-oxadiazol-3-yl)benzoic acid]
Inhibition of class-IIa HDAC activity (class-IIa HDAC; [1]): ~10%
Inhibition of class-I, class-IIb HDAC activities (class-I/IIb HDAC; [1]): ~10%
